Results taken from ChEMBL document CHEMBL4041542, “Synthesis and biological characterisation of ester and amide derivatives of fusidic acid as antiplasmodial agents” (Bioorg Med Chem Lett, 2017).

What was measured:
[1] = test system: CHO; assay: Cytotoxicity against CHO cells; type: cell-based; details: Cricetulus griseus
[2] = test system: Plasmodium falciparum; assay: Antiplasmodial activity against chloroquine-sensitive Plasmodium falciparum NF54 by LDH assay; type: functional
Summary of the method: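 In vitro test on the chloroquine-sensitive NF54 strain of P. falciparum, read out by the lactate dehydrogenase assay. Reported as IC50. Chloroquine and artesunate were included as reference drugs in all experiments.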

[3] = test system: Plasmodium falciparum; assay: Potency index, ratio of fusidic acid IC50 to compound IC50 for chloroquine-resistant Plasmodium falciparum K1; type: functional
[4] = test system: Plasmodium falciparum; assay: Antiplasmodial activity against chloroquine-resistant Plasmodium falciparum K1 by [3H]hypoxanthine incorporation assay; type: functional
Summary of the method: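 Multidrug-resistant K1 strain of P. falciparum tested in vitro with a modified [3H]hypoxanthine incorporation assay. IC50 determined. Chloroquine and artesunate served as reference drugs in every experiment.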

[5] = Selectivity index, ratio of IC50 for CHO cells to IC50 for chloroquine-sensitive Plasmodium falciparum NF54; type: toxicity; details: hamster, read-out: Ratio IC50
Summary of the method: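 IC50 against Chinese hamster ovary cells (cytotoxicity) was divided by IC50 against P. falciparum NF54. NF54 IC50 came from the lactate dehydrogenase assay, with chloroquine and artesunate as references.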

[6] = Stability of the compound assessed as Plasmodium falciparum NF54 esterase-mediated fusidic acid release at 0.5 uM up to 48 hrs by LC-MS/MS analysis; type: ADME; details: plasmodium falciparum nf54, isolated protein
[7] = test system: Plasmodium falciparum; assay: Potency index, ratio of fusidic acid IC50 to compound IC50 for chloroquine-sensitive Plasmodium falciparum NF54; type: functional
Summary of the method: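 Chloroquine-sensitive P. falciparum NF54 was tested with the lactate dehydrogenase assay, using chloroquine and artesunate as reference drugs. The index is fusidic acid's IC50 divided by the compound's IC50, both against NF54.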

[8] = test system: Plasmodium falciparum; assay: Antiplasmodial activity against chloroquine-sensitive Plasmodium falciparum D10 infected in erythrocytes after 48 hrs by giemsa staining based assay; type: functional, cell-based; details: D10, 48 h

Row | SMILES | IC50 [1] | IC50 [2] | Ratio IC50 [3] | IC50 [4] | selectivity ratio [5] | Stability [6] | Ratio IC50 [7] | IC50 [8]
1 | CC(=O)O[C@H]1C[C@@]2(C)[C@@H](C[C@@H](O)[C@H]3[C@@]4(C)CC[C@@H](O)[C@@H](C)[C@@H]4CC[C@@]32C)/C1=C(\CCC=C(C)C)C(=O)Nc1ccccc1 | 89.2 µM | 1.2 µM | 5 - 17 | 1.4 µM | 74 | Stable | 4 - 49 | 
2 | CC(=O)O[C@H]1C[C@@]2(C)[C@@H](C[C@@H](O)[C@H]3[C@@]4(C)CC[C@@H](O)[C@@H](C)[C@@H]4CC[C@@]32C)/C1=C(\CCC=C(C)C)C(=O)O [FUSIDIC ACID] | > 194 µM |  |  | 19 µM | > 3 |  |  | 50 µM
